Assay results taken from ChEMBL document CHEMBL1140204, “Discovery of boronic acids as novel and potent inhibitors of fatty acid amide hydrolase” (J Med Chem, 2008).
Activity calls are given as the source filed them. No cut-off for these calls is given here.

How the values were obtained:
[1] = target: T1, Fatty-acid amide hydrolase 1 (Rattus norvegicus, UniProt P97612); experiment: Inhibition of Wistar rat brain FAAH assessed as [3H]arachidonoylethanolamide hydrolysis
T1 sequence (P97612 whole entry): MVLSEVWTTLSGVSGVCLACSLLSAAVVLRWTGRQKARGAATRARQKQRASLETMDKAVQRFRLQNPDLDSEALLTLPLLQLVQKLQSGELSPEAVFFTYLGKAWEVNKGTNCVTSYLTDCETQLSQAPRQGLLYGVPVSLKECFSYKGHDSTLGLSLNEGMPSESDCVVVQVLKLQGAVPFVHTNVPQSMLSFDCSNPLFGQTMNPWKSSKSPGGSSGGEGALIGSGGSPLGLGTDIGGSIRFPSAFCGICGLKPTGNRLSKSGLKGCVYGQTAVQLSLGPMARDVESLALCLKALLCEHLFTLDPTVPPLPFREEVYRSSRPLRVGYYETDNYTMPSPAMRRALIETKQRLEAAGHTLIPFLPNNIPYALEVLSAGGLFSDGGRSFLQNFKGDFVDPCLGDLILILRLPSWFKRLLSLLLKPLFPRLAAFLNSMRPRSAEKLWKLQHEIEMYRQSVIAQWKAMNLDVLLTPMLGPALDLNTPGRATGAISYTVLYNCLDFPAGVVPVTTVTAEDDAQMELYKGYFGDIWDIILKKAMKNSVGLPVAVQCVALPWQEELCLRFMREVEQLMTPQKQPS

[2] = target: T2, Monoglyceride lipase (Homo sapiens) (UniProt Q99685); experiment: Inhibition of human recombinant MGL at 100 uM
T2 sequence (whole entry): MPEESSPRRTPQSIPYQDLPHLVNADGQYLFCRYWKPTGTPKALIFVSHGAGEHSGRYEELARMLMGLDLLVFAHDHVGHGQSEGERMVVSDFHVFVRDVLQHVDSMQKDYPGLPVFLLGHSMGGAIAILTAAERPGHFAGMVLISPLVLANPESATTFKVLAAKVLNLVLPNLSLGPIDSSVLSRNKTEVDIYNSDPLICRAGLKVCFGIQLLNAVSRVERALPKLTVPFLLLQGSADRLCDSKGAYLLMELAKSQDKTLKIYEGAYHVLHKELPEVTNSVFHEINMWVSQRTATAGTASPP
In short: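 Human recombinant MGL as enzyme source with 2-AG as substrate. Single-concentration screen at 100 µM, expressed as percent inhibition. Mean of two independent experiments, each performed in duplicate.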

[3] = target: T3, Monoglyceride lipase (Homo sapiens, UniProt Q99685); experiment: Inhibition of human recombinant MGL
T3 sequence (Q99685 whole entry): T2 sequence (whole entry)

[4] = target: T2, Monoglyceride lipase (Homo sapiens); experiment: Inhibition of human recombinant MGL assessed as residual enzyme activity at 1 mM

| SMILES | IC50 [1] [µM] | inhibition [2] [%] | IC50 [3] [µM] | Activity [2] | Activity [4] [%] |
| --- | --- | --- | --- | --- | --- |
| N#Cc1cccc(B(O)O)c1 | 1.6 | 21 | – | – | – |
| OB(O)c1cccc(C(F)(F)F)c1 | 0.08 | – | 38 | – | – |
| OB(O)/C=C/c1ccc(-c2ccccc2)cc1 | 0.014 | – | – | – | – |
| OB(O)c1ccccc1 [PHENYLBORONIC ACID] | 2.6 | – | – | inactive | – |
| CCCCCCCCCc1ccc(B(O)O)cc1 | 0.0091 | – | 7.9 | – | – |
| COc1ccccc1B(O)O | 13 | 11 | – | – | – |
| OB(O)c1ccc(F)nc1 | 10 | 2 | – | – | – |
| OB(O)c1ccc(C(F)(F)F)cc1 | 0.036 | – | – | – | – |
| COc1cccc(B(O)O)c1 | – | 7 | – | – | – |
| OB(O)c1ccccc1C(F)(F)F | 68 | 20 | – | – | – |
| N#Cc1ccc(B(O)O)cc1 | 0.29 | 36 | – | – | – |
| COc1ccc(B(O)O)cc1 | 2 | 11 | – | – | – |
| OB(O)c1ccc(F)cc1 | 1.5 | 3 | – | – | – |
| OB(O)c1cc2ccccc2s1 | 0.15 | – | 32 | – | – |
| OB(O)c1ccc(-c2ccccc2)cc1 [BIPHENYLBORONIC ACID] | 0.021 | – | – | – | – |
| OB(O)c1cc2ccccc2o1 | 0.33 | – | 100 | – | 8.4 |
| O=[N+]([O-])c1ccc(B(O)O)cc1 | 0.21 | 43 | – | – | – |
| OB(O)c1ccccc1-c1ccccc1 | 110 | 2 | – | – | – |
| CCOC(=O)c1cccc(B(O)O)c1 | 0.12 | 34 | – | – | – |
| OB(O)c1ccccc1F | 0.71 | 13 | – | – | – |
| OB(O)c1cccc(-c2ccccc2)c1 | 0.13 | – | – | – | – |
